A selection: hits, their analogues and other compounds. The true share with any hit is near 1.8%.
zVAD death inh – inhibitors of zVAD-triggered necroptosis, primary screen, L929 cells; L929 zVAD necroptosis rescue, ATP luminescence, 24 h; with zVAD 60 µM; viability rescue, % at 10 µM; 0.38% of 220,000 active;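 active = activation, scaled between plate controls, above about 75%, limit read from the data; inactive = activation under that limit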
HSV replic up – enhancers of HSV replication in host cells, fold increase, host cell viability. HSV replication augmentation in cells. maximum fold increase. 0.005% of 220,000 active; in the data active = maximum fold increase above about 1.5; inconclusive = no clear call, values can overlap the other calls; tested in PC3 cells
Dynein transport – inhibitors of GR-EGFP nuclear translocation, primary screen, dynein cargo transport inhibitor project, imaging, high-content, 3617.4 mouse cells | test concentration mostly 20 µM; stimulated with dexamethasone, 1 µM; active compounds read low | z-score, hits read low | 0.47% of 220,000 active | AID 1381, 2008;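 active = plate z-score of nuclear minus cytoplasmic receptor signal below a set negative limit, without overly bright fluorescence or cell loss, cut at about -3.5 in these data, passing the limit was not always enough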;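 also: z-score of nuclear minus cytoplasmic ring GR-EGFP intensity difference per well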
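Buffer or medium: tet-free, stripped-serum medium; reagent: dexamethasone at 1.0 µM final, 30 min; incubation: 48 h induction, 1 h compound, 30 min dex at 37 °C; measured by: formaldehyde fixation, Hoechst nuclear stain, 10x automated fluorescence imaging; read-out: nuclear-to-cytoplasmic GR-EGFP distribution per well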
Furin inhibitor – human furin inhibitors, primary screen, biochemical, fluorescence intensity | inhibition, % at 20 µM or 30 µM | purified furin, fluorogenic substrate cleavage | 0.061% of 220,000 active | P09958 | AID 463115, 2010; in the data active = inhibition above about 25%
Target sequence (P09958 108-714 limits assumed): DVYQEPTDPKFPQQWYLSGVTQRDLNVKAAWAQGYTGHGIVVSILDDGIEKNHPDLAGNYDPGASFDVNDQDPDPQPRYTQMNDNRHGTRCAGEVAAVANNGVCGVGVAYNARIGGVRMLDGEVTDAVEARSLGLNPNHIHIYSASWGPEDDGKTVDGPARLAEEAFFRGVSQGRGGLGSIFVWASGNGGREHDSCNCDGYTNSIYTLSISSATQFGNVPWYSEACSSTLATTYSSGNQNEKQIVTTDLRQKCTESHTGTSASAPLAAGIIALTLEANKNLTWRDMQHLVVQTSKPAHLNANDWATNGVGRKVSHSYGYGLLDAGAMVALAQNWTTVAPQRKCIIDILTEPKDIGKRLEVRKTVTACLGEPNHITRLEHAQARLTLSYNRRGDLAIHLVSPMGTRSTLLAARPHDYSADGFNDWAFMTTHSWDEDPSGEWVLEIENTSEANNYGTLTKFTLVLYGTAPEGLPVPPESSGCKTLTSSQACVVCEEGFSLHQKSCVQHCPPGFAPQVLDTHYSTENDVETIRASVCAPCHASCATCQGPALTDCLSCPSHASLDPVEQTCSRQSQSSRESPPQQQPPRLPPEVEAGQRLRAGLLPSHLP
Autophagy HCS – autophagy modulators in MEF cells, primary screen, imaging, high-content, MEF GFP-LC3; calls only at 10 µM (by protocol); MEF GFP-LC3 puncta imaging; test concentration mostly 10 µM; 0.98% of 190,000 active;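 active = percentage of spot-positive cells more than 3 SD above its plate mean, without a fluorescence outlier flag or 80% toxicity; inconclusive = no clear call, values can overlap the other calls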
TNF death inh – inhibitors of TNF-alpha triggered necroptosis, primary screen, cell-based, Jurkat FADD-/-, single concentration; 0.068% of 220,000 active; activation (protection from cell death), % at 10 µM; AID 463075, 2010; Jurkat FADD-/- TNF necroptosis rescue, ATP luminescence, 24 h; 0 = TNF only, 100 = no-TNF cells;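 active = activation, meaning protection from cell death, of at least 50% relative to plate controls; inactive = activation below 50%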;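 also: necroptosis triggered by 40 ng/mL TNF-alpha added together with compound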
Each line names hits and unclear results; the compound was inactive in the other large screens.

O=C1c2ccccc2-c2onc3ccc(N4CCCC4)c1c23	HSV replic up inconclusive
COC(=O)c1ccc(Cn2nc(C)c(Cl)c2C)o1	Furin inhibitor 29.4
Nc1ccc2c(c1)C(=O)C(=O)c1ccccc1-2	none
CCN1CCN(c2cc(C)c3cc(NC(=O)c4ccc(OC)c(OC)c4)ccc3n2)CC1	Autophagy HCS active
COc1cccc(C2CC(c3c(F)cccc3Cl)n3nc(N)nc3N2)c1 (stereo not given)	Autophagy HCS active
CCOC(=O)c1c(C)[nH]c(C(=O)OCC(=O)N2CCc3ccccc32)c1C	Autophagy HCS active (no result: HSV replic up)
C=C(C)COc1ccc(-c2n[nH]c(C)c2-c2ccc(Br)cc2)c(O)c1	Autophagy HCS active
COC(C(=O)Nc1ccccc1F)c1ccccc1 (stereo not given)	TNF death inh 84
CCOC(=O)c1[nH]c2ccc(Br)cc2c1NC(=O)CCN1CCCC(C)(C)C1	none (no result: zVAD death inh)
COc1cccc(N2[C@@H](CC(=O)O)c3cc(C(F)(F)F)ccc3S2(=O)=O)c1	none (no result: zVAD death inh, Dynein transport, Furin inhibitor, Autophagy HCS, TNF death inh)
Cc1cc(N=CC2=C(O)CC(C)(C)CC2=O)no1	Furin inhibitor 46
CCc1cc2cc3c(cc2nc1SCC(=O)Nc1cc(C)on1)OCO3	Autophagy HCS active
CC(Nc1nc(N2CCNCC2)nc2ccccc12)c1ccccc1 (stereo not given)	Autophagy HCS active
CCOC(=O)/C(C#N)=C\c1ccc(O)c(OC)c1	none
Cc1ccc(-n2cc(-c3ccccc3)c3c(N4CCOCC4)ncnc32)cc1	Autophagy HCS active
CC(=O)C1=C(C)NC(SCC(=O)c2ccc(-c3ccccc3)cc2)=C(C#N)C1c1cccnc1 (stereo not given)	Autophagy HCS active
Cc1nnsc1C(=O)NNc1c(Cl)cccc1Cl	TNF death inh 83.7 (no result: Autophagy HCS)
COc1ccc(N2CCN(C(=O)c3ccccc3Br)CC2)c([N+](=O)[O-])c1	none
CNc1c(N)c(=O)oc2ccccc12	none
CC(OC(=O)C1=COCCO1)C(=O)Nc1cc(S(=O)(=O)N2CCCCC2)ccc1Cl (stereo not given)	none
COc1ccc(-n2c(Cc3cccn3C)nnc2SCC(=O)NCc2ccccc2Cl)cc1	Autophagy HCS active
O=C(c1ccccc1)c1ccccc1C(=O)N1CCN(C(=O)c2ccccc2)CC1	none
CCN1c2ccccc2NC2C1C(C(C)=O)C(=O)N2c1ccc(Cl)cc1 (stereo not given)	HSV replic up inconclusive, Autophagy HCS active
CCN(CC(=O)NC(C)(C)C)C(=O)C(c1ccccc1)c1ccccc1	none
Cc1cnc(NC(=O)CSc2ccc(Cl)cc2)s1	none
COc1ccc(CNC(=O)CN2C(=O)C3C4C=CC(C4)C3C2=O)cc1 (stereo not given)	Autophagy HCS active
O=C(O)Cc1ccc(S(=O)(=O)Nc2ccccc2C(=O)O)cc1	none
COc1ccc(CC(=O)NC(C)(C)CC(C)=O)cc1OC	none
CCOC(=O)c1cc(CC)sc1/N=C/C1=C(O)CCCC1=O	Furin inhibitor 37
Cc1ccc(SCCC(=O)OCC(=O)NCC2CCCCC2)cc1	none
Cc1nn(Cc2c(Cl)cccc2Cl)c(C)c1NC(=O)c1cnn2c(C(F)F)cc(-c3ccccc3)nc12	none
CCN(C(=O)CSc1nnc(C)n1Cc1ccccc1)C1CCS(=O)(=O)C1 (stereo not given)	Autophagy HCS active
Cc1onc(-c2ccccc2)c1C(=O)NCC(O)c1ccccc1 (stereo not given)	none (no result: Autophagy HCS)
Cc1ccc(NC(=S)N(CCCN2CCN(C)CC2)Cc2cccs2)cc1	none
O=C(c1cnn2c(C(F)F)cc(-c3ccccc3)nc12)N1CCc2ccccc21	none
Cc1ccc(NC(=S)N(CCCN2CCN(C)CC2)Cc2cccs2)cc1C	Autophagy HCS active
COc1cc(C(C[N+](=O)[O-])c2c(C)[nH]c3ccccc23)ccc1O (stereo not given)	Autophagy HCS active
Cc1ccc2nc3sc(-c4nnc(-c5ccccc5[N+](=O)[O-])o4)c(N)c3cc2c1	Autophagy HCS active (no result: HSV replic up)
C#Cc1ccc([C@@H]2C=C(C(=O)NC3CC3)O[C@H](OCCCCO)C2)cc1	none (no result: Autophagy HCS)
O=[N+]([O-])c1cc(-c2ncccn2)c([N+](=O)[O-])s1	Dynein transport -3.87 (no result: zVAD death inh)
CCCCN1C(=O)/C(=C/C=C2\SCCN2C)SC1=S	HSV replic up inconclusive
CCCCCCc1cc2cc(S(=O)(=O)c3ccc(F)c(Cl)c3)c(=O)oc2cc1O	none
Cc1c(C(=O)N/N=C/c2ccc(O)c(Br)c2)sc(N)c1C#N	zVAD death inh 76.4
COc1ccc(N2CCN(/C(=N\S(=O)(=O)c3ccccc3)Nc3nc(C)cc(C)n3)CC2)cc1	Autophagy HCS active
C(=N\N1CCN(Cc2cccc3ccccc23)CC1)/c1ccco1	Autophagy HCS active
C=CCn1c(SCc2nc3sc(C(=O)O)c(C)c3c(=O)[nH]2)nnc1-c1ccc(C(C)(C)C)cc1	none (no result: Autophagy HCS)
O=C(CSc1nncn1-c1ccccc1)Nc1cccc(S(=O)(=O)N2CCCCC2)c1	none
Cc1cccc(-n2nnnc2SCn2nnc3ccccc3c2=O)c1	Autophagy HCS active
COC(=O)N/N=C(\CCC(=O)O)c1cccs1	none (no result: Autophagy HCS)
CSc1ccccc1NC(=O)CN(C)Cc1cc(=O)n2ccsc2n1	none
CCOC(=O)c1c(/N=C/C2=C(O)CCCC2=O)sc2c1CCCC2	none (no result: Autophagy HCS)
NC(=O)CSC1=Nc2ccccc2C2=NC(c3ccccc3)C(=O)N12 (stereo not given)	none
COc1ccc(O[C@H]2C=C[C@@H](c3ccccc3)O[C@@H]2COC(=O)CC/C(C)=N/OC[C@@H](O)[C@H]2O[C@@H]3OC(C)(C)O[C@@H]3[C@H]2O)cc1	none (no result: HSV replic up)
CCCSc1nc(C)nc2c1c(=O)n(C)c(=O)n2C	Autophagy HCS active
Cc1cc(C)c(NC(=O)CSc2ccc(-c3cccnc3)nn2)c(C)c1	none
c1ccc2c(-c3csc(-c4ccncc4)n3)c[nH]c2c1	Autophagy HCS active
Cc1cccc(/N=C/C2=C(O)CC(C)(C)CC2=O)n1	Furin inhibitor 46 (no result: Autophagy HCS)
O=C(Nc1nc2nccc(-c3ccccc3)n2n1)C(Cl)(Cl)Cl	none
C=CCn1c(SCc2nc3sc(C(=O)O)c(C)c3c(=O)[nH]2)nnc1-c1ccccc1	Autophagy HCS active
COc1ccc(N2CCN(C(=O)c3cc4c(-c5cccc(OC)c5)nn(C)c4s3)CC2)cc1	Autophagy HCS active
Cc1csc(Nc2ccccc2)[n+]1-c1ccccc1	TNF death inh 56
Cc1ccc(/C=N/NC(=O)c2csc3c2CCCC3)cc1	Autophagy HCS active
